Tests used:
[1] = molecular target: T1, Trace amine-associated receptor 1 (Mus musculus, UniProt Q923Y8); experiment: Inhibition of mouse TAAR1
[2] = molecular target: T1, Trace amine-associated receptor 1; experiment: Antagonist activity at mouse TAAR1 assessed as reversal of endogenous beta-PEA effect; format: functional
Procedure, shortened: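 Mouse TAAR1 antagonist dose–response run as an in vitro cAMP functional assay. Efficacy is the reversal of the effect of the endogenous agonist β-PEA, with 100% efficacy defined as 0% min% stim. Values are averages of at least two independent experiments.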

[3] = molecular target: Trace amine-associated receptor 1 (Mus musculus) (UniProt Q923Y8); experiment: Antagonist activity at mouse TAAR1 assessed as residual stimulation by in vitro cAMP functional assay relative to control; set-up: concentration or dose not given beside the values
Sequence of Trace amine-associated receptor 1 (Mus musculus) (Q923Y8 whole entry): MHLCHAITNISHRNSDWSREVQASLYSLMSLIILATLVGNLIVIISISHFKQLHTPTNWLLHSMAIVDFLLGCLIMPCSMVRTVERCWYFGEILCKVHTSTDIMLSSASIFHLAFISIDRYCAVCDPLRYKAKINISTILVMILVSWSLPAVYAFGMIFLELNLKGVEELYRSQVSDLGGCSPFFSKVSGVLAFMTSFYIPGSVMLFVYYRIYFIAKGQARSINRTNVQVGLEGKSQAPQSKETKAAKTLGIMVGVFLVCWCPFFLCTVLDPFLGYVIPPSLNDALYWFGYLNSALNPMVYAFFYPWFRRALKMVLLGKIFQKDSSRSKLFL
Procedure, shortened: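 Mouse TAAR1 in vitro cAMP functional assay using the endogenous agonist β-PEA. The read-out is the residual β-PEA stimulation remaining at the maximum test-compound concentration. Values are averages of at least two independent experiments.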

[4] = Lipophilicity, log D of the compound; format: physicochemical; details: octanol/water
[5] = Intrinsic clearance in mouse liver microsomes measured per mg of protein; format: ADME, Microsome
Procedure, shortened: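 Intrinsic clearance from in vitro incubation of compound with mouse liver microsomes, expressed per mg microsomal protein.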

[6] = molecular target: T2, Trace amine-associated receptor 1 (Homo sapiens, UniProt Q96RJ0); experiment: Inhibition of human TAAR1
T2 sequence (Q96RJ0 whole entry): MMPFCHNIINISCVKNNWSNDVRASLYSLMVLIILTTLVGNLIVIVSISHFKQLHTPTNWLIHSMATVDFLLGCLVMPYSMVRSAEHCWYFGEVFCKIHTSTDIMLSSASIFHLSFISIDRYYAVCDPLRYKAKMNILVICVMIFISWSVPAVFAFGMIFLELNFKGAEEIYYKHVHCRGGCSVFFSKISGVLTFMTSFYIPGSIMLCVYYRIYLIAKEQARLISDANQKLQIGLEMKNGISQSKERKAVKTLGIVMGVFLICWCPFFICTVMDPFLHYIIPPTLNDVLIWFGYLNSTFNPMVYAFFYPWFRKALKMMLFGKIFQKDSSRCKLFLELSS
Procedure, shortened: (§1)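 In vitro cAMP functional assay with antagonism read as reversal of the response to the endogenous agonist beta-PEA. Efficacy was scaled so that 100% equals 0% minimum stimulation. Residual beta-PEA stimulation was taken at the highest test-compound concentration. Values are means of at least two independent experiments, with duplicates typically within a twofold margin.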

[7] = molecular target: T2, Trace amine-associated receptor 1; experiment: Antagonist activity at human TAAR1 assessed as reversal of endogenous beta-PEA effect; format: functional; procedure, shortened: as §1
[8] = Aqueous solubility of the compound; format: physicochemical; details: buffer
Liver microsomes = experiment: Intrinsic clearance in human liver microsomes measured per mg of protein; format: ADME, Microsome
Procedure, shortened: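 In vitro incubation with human liver microsomes. Intrinsic clearance is expressed per mg microsomal protein per minute.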

[9] = molecular target: Trace amine-associated receptor 1 (Rattus norvegicus, UniProt Q923Y9); experiment: Inhibition of rat TAAR1; procedure, shortened: as §1
Sequence of Trace amine-associated receptor 1 (Rattus norvegicus, UniProt Q923Y9) (Q923Y9 whole entry): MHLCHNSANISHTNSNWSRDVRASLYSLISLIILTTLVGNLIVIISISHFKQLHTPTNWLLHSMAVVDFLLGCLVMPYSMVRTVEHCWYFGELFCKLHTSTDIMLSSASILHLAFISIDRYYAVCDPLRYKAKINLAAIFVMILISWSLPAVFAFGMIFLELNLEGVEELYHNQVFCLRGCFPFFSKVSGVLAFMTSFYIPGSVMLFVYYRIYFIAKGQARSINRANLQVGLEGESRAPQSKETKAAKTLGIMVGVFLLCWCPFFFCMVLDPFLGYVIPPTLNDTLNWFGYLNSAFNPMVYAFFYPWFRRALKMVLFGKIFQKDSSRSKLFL

T1 sequence (Q923Y8 whole entry): as the sequence (Q923Y8 whole entry) above

Structure (SMILES) | Ki [1] | IC50 [2] | Activity [3] | also measured
COc1cccc(NC(=O)c2ccc(Nc3ccccc3)c([N+](=O)[O-])c2)c1 | – | 175 nM | 0% | –
COc1cccc(NC(=O)c2cnc(N3CCCC3)c(C(F)(F)F)c2)c1 | – | – | – | clearance [5]: 321 µL/min/mg
O=C(Nc1cccc(OC(F)(F)C(F)F)c1)c1ccc(N2CCCC2)c(C(F)(F)F)c1 | – | 364 nM | 0% | –
O=C(Nc1cccc(Oc2ccccc2)c1)c1ccc(N2CCCC2)c(C(F)(F)F)c1 | 82 nM | – | – | –
COc1cccc(NC(=O)c2cnc(N3CCC(C)CC3)c(C(F)(F)F)c2)c1 | – | – | – | logD [4]: > 4; clearance [5]: 107 µL/min/mg
O=C(Nc1cccc(Cl)c1)c1ccc(N2CCCC2)c(C(F)(F)F)c1 | – | 245 nM | 0% | –
COc1cccc(NC(=O)c2ccc(Br)c([N+](=O)[O-])c2)c1 | – | 43 nM | 0% | –
COc1cccc(NC(=O)c2ccc(-n3cccn3)c([N+](=O)[O-])c2)c1 | 262 nM | – | – | –
COc1cccc(NC(=O)c2cccc([N+](=O)[O-])c2)c1 | 189 nM | 665 nM | 0% | –
O=C(Nc1cccc(OC(F)F)c1)c1ccc(N2CCCC2)c(C(F)(F)F)c1 | – | 187 nM | 0% | –
CCc1cccc(NC(=O)c2ccc(N3CCCC3)c(C(F)(F)F)c2)c1 | – | 470 nM | 0% | –
COc1cccc(NC(=O)c2ccc(N3CCC(C)CC3)c([N+](=O)[O-])c2)c1 | – | 60 nM | 0% | Ki [6]: > 20000 nM; IC50 [7]: 3790 nM; logD [4]: > 3; solubility [8]: < 1 µg/mL; clearance (Liver microsomes): 154 µL/min/mg; clearance [5]: 396 µL/min/mg
COc1cccc(NC(=O)c2ccc(NC(C)C)c([N+](=O)[O-])c2)c1 | – | 142 nM | 0% | –
O=C(Nc1cccc(F)c1)c1ccc(N2CCCC2)c(C(F)(F)F)c1 | – | 20 nM | 0% | –
CCNc1ccc(C(=O)Nc2cccc(OC)c2)cc1[N+](=O)[O-] | – | 75 nM | 23% | –
COc1cccc(NC(=O)c2ccc(N)c([N+](=O)[O-])c2)c1 | 1920 nM | – | – | –
CC(C)Oc1cccc(NC(=O)c2ccc(N3CCCC3)c(C(F)(F)F)c2)c1 | 4 nM | 27 nM | 0% | –
O=C(Nc1cccc(Br)c1)c1ccc(N2CCCC2)c(C(F)(F)F)c1 | – | 568 nM | 0% | –
CCCNc1ccc(C(=O)Nc2cccc(OC)c2)cc1[N+](=O)[O-] | – | 13 nM | 14% | –
COc1cccc(NC(=O)c2ccc(S(=O)(=O)N3CC(C)CC(C)C3)c(F)c2)c1 (racemic) | 4 nM | 6 nM | 28% | Ki [6]: > 20000 nM; Ki [9]: 1390 nM; IC50 [7]: > 10000 nM; solubility [8]: < 1 µg/mL; clearance (Liver microsomes): 538 µL/min/mg; clearance [5]: 1700 µL/min/mg
COc1cccc(NC(=O)c2ccc(N3CCN(C)CC3)c([N+](=O)[O-])c2)c1 | 164 nM | – | – | –
COc1cccc(NC(=O)c2ccc(NCc3ccccc3)c([N+](=O)[O-])c2)c1 | – | 14 nM | 3% | –
Cc1cccc(NC(=O)c2ccc(N3CCCC3)c(C(F)(F)F)c2)c1 | – | 70 nM | 0% | –
O=C(Nc1cccc(OC(F)(F)F)c1)c1ccc(N2CCCC2)c(C(F)(F)F)c1 | 101 nM | – | – | –
CC(=O)c1cccc(NC(=O)c2ccc(N3CCCC3)c(C(F)(F)F)c2)c1 | – | 120 nM | 0% | –

More lines, main results first:

Ki [1] | IC50 [2] | Activity [3] | Structure (SMILES) | also measured
7430 nM | – | – | COc1cccc(NC(=O)c2ccc(F)c(S(N)(=O)=O)c2)c1 | –
– | 19 nM | 0% | COc1cccc(NC(=O)c2ccc(N3CCCCC3)c([N+](=O)[O-])c2)c1 | –
103 nM | 79 nM | 0% | COc1cccc(NC(=O)c2ccc(N3CCOCC3)c([N+](=O)[O-])c2)c1 | logD [4]: 2.7; clearance [5]: 18 µL/min/mg
– | 12 nM | 0% | COc1cccc(NC(=O)c2ccc(Cl)c([N+](=O)[O-])c2)c1 | –
1580 nM | – | – | COc1cccc(NC(=O)c2ccc(F)c(C)c2)c1 | –
– | 17 nM | 0% | COc1cccc(NC(=O)c2ccc(N3CCCC3)c([N+](=O)[O-])c2)c1 | –
25 nM | – | – | COc1cccc(NC(=O)c2ccc(Cl)c(Cl)c2)c1 | –
229 nM | – | – | COc1cccc(NC(=O)c2ccc(F)c(F)c2)c1 | –
694 nM | – | – | COc1cccc(NC(=O)c2ccc(F)c(S(=O)(=O)N3CCCCC3)c2)c1 | –
6000 nM | – | – | COc1cccc(NC(=O)c2cccc(S(C)(=O)=O)c2)c1 | –
138 nM | – | – | COc1cccc(NC(=O)c2ccc(F)c(OC(F)(F)F)c2)c1 | –
3 nM | 67 nM | 0% | COc1cccc(NC(=O)c2ccc(N3CCCC3)c(C(F)(F)F)c2)c1 | clearance [5]: 341 µL/min/mg
149 nM | – | – | COc1cccc(NC(=O)c2ccc(F)c(C#N)c2)c1 | –
– | 200 nM | 9% | COc1cccc(NC(=O)c2ccc(N3CCC3)c([N+](=O)[O-])c2)c1 | –
139 nM | – | – | COc1cccc(NC(=O)c2ccc(F)c(C(C)=O)c2)c1 | –
